Measurements from ChEMBL document CHEMBL1268948, “1,6-AnhMurNAc derivatives for assay development of amidase AmiD” (Bioorg Med Chem, 2010).
Activity calls are given as the source filed them. No cut-off for these calls is given here.

Key:
Escherichia coli [1] = test: Inhibition of Escherichia coli N-acetyl-muramoyl-L-alanine amidase AmiD assessed as residual activity at 1 mM preincubated for 30 mins
Escherichia coli [2] = test: Inhibition of Escherichia coli N-acetyl-muramoyl-L-alanine amidase AmiD assessed as residual activity at 100 uM after 20 mins
Summary of the method: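 Periplasmic soluble E. coli AmiD (sAmiD, 39 nM) was preincubated with the test compound for 20 min at 30 °C in 20 mM sodium phosphate buffer containing 48 nM ZnCl₂. Residual activity was taken as the initial rate of hydrolysis of 29 µM TCT (GlcNAc-anhMurNAc-tetrapeptide) added afterwards. The reaction was stopped after 20 min with diluted H₃PO₄ and analysed by RP-HPLC.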

Escherichia coli [3] = test: Inhibition of Escherichia coli N-acetyl-muramoyl-L-alanine amidase AmiD assessed as residual activity at 1 mM after 20 mins; values are per cent of control
Escherichia coli [4] = test: Inhibition of Escherichia coli N-acetyl-muramoyl-L-alanine amidase AmiD assessed as residual activity at 0.5 mM after 20 mins; values are per cent of control

Structure (SMILES)	inhibition (Escherichia coli [1])	inhibition (Escherichia coli [2])	residual activity (Escherichia coli [3]) [%]	residual activity (Escherichia coli [4]) [%]
CC(=O)N[C@H]1[C@@H]2OC[C@@H](O2)[C@@H](OCc2ccccc2)[C@H]1O[C@H](C)C(=O)O	inactive	–	–	–
CC(=O)N[C@H]1[C@@H]2OC[C@@H](O2)[C@@H](O)[C@H]1O[C@H](C)C(=O)Nc1ccccc1	inactive	inactive	–	–
CC(=O)N[C@H]1[C@@H]2OC[C@@H](O2)[C@@H](O)[C@H]1O[C@H](C)C(=O)N[C@@H](C)C(=O)Nc1ccc([N+](=O)[O-])cc1	inactive	inactive	–	–

Further lines, results first:

inhibition (Escherichia coli [1])	inhibition (Escherichia coli [2])	residual activity (Escherichia coli [3]) [%]	residual activity (Escherichia coli [4]) [%]	Structure (SMILES)
inactive	inactive	–	–	CC(=O)N[C@H]1[C@@H]2OC[C@@H](O2)[C@@H](O)[C@H]1O[C@H](C)C(=O)Nc1ccc(C(F)(F)F)cc1
–	inactive	64	83	CC(=O)N[C@H]1[C@@H]2OC[C@@H](O2)[C@@H](O)[C@H]1O[C@H](C)C(=O)N[C@@H](C)C(=O)N[C@H](CCC(=O)Nc1ccccc1)C(=O)O
inactive	inactive	–	–	CC(=O)N[C@H]1[C@@H]2OC[C@@H](O2)[C@@H](O)[C@H]1O[C@H](C)C(=O)Nc1ccc(C(C)=O)cc1
